Laboratory results: ChEMBL document CHEMBL4043076, “Hormonemate Derivatives from Dothiora sp., an Endophytic Fungus” (J Nat Prod, 2017)

Tests used:
Format in all cases: functional, cell-based
[1] = tested on: HepG2; assay: Cytotoxicity against human HepG2 cells assessed as reduction in cell viability incubated for 24 hrs by MTT assay; settings: HepG2, 24 h
Summary of the method: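 HepG2 (ATCC) grown in Eagle's MEM with 10% FBS, 2 mM L-glutamine, 1 mM sodium pyruvate and 100 μM nonessential amino acids at 37 °C, 5% CO2. Seeded at 20000 cells/well for the 24 h assay. Compounds were run in triplicate at 10 two-fold dilutions from 40 μg/mL, with 0.5% DMSO maximum. Viability was read by MTT reduction and IC50 determined.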

[2] = tested on: MIA PaCa-2; assay: Cytotoxicity against human MIAPaCa2 cells assessed as reduction in cell viability incubated for 24 hrs by MTT assay; settings: MIA PaCa-2, 24 h
Summary of the method: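 MiaPaca_2 (ATCC CRL-1420) cultured in DMEM with 10% FBS, 2.5% horse serum, 1% L-glutamine and 1% penicillin/streptomycin at 37 °C, 5% CO2. Seeding was 20000 cells/well for the 24 h assay. Compounds were tested in triplicate over 10 two-fold dilutions from a 40 μg/mL top concentration, with 0.5% DMSO as negative control. MTT reduction was used for IC50.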

[3] = tested on: MCF7; assay: Cytotoxicity against human MCF7 cells assessed as reduction in cell viability incubated for 24 hrs by MTT assay; settings: MCF7, 24 h
Summary of the method: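 MCF-7 (ATCC HTB-22) kept in MEM with 10% FBS, glutamine, pyruvate and nonessential amino acids plus 0.01 mg/mL bovine insulin at 37 °C, 5% CO2. Plated at 30000 cells/well for the 24 h exposure. Triplicate 10-point, 2-fold serial dilutions from 40 μg/mL were used, with DMSO ≤0.5%. MMS served as positive control. The MTT viability read-out gave the IC50.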

With `CC[C@H](C)[C@@H](O)C(=O)O[C@@H](C(=O)O[C@@H](C(=O)O[C@@H](C(=O)OC[C@@H](O)[C@@H](O)[C@H](O)CO)[C@@H](C)CC)[C@@H](C)CC)[C@@H](C)CC` the IC50 [1] was greater than 65.7 µM, the IC50 [2] was greater than 65.7 µM and the IC50 [3] was greater than 65.7 µM.

For `CC[C@H](C)[C@@H](O)C(=O)O[C@@H](C(=O)O[C@@H](C(=O)O[C@@H](C(=O)O[C@@H](C(=O)O[C@H](CO)[C@@H](O)[C@H](O)[C@H](O)CO)[C@@H](C)CC)[C@@H](C)CC)[C@@H](C)CC)[C@@H](C)CC`, the IC50 [1] was 36.2 µM, the IC50 [2] was greater than 53.2 µM and the IC50 [3] was 18.3 µM.

With `CC[C@H](C)[C@@H](O)C(=O)O[C@@H](C(=O)O[C@@H](C(=O)O[C@@H](C(=O)O[C@@H](C(=O)O[C@H](CO)[C@@H](O)[C@H](O)CO)[C@@H](C)CC)[C@@H](C)CC)[C@@H](C)CC)[C@@H](C)CC` the IC50 [1] was 26.2 µM, the IC50 [2] was 36.4 µM and the IC50 [3] was 19 µM.

Compound `CC[C@H](C)[C@@H](O)C(=O)O[C@@H](C(=O)O[C@@H](C(=O)O[C@@H](C(=O)O[C@@H](C(=O)OC[C@@H](O)[C@@H](O)CO)[C@@H](C)CC)[C@@H](C)CC)[C@@H](C)CC)[C@@H](C)CC` has an IC50 [1] of 28.7 µM, an IC50 [2] greater than 57.8 µM and an IC50 [3] of 11.1 µM.

`CC[C@H](C)[C@@H](O)C(=O)O[C@@H](C(=O)O[C@@H](C(=O)O[C@@H](C(=O)O[C@@H](C(=O)O[C@@H]([C@H](O)[C@H](O)CO)[C@H](O)CO)[C@@H](C)CC)[C@@H](C)CC)[C@@H](C)CC)[C@@H](C)CC` was tested, and the IC50 [1] was greater than 53.2 µM, the IC50 [2] was greater than 53.2 µM and the IC50 [3] was 27.8 µM.

`CC[C@H](C)[C@@H](O)C(=O)O[C@@H](C(=O)O[C@@H](C(=O)O[C@@H](C(=O)O[C@@H](C(=O)OC[C@@H](O)[C@@H](O)[C@H](O)CO)[C@@H](C)CC)[C@@H](C)CC)[C@@H](C)CC)[C@@H](C)CC` gave an IC50 [1] of 29 µM, an IC50 [2] greater than 55.4 µM and an IC50 [3] of 15.6 µM.

With `CC[C@H](C)[C@@H](O)C(=O)O[C@@H](C(=O)O[C@@H](C(=O)O[C@@H](C(=O)O[C@@H](C(=O)OC[C@@H](O)[C@@H](O)[C@H](O)[C@H](O)CO)[C@@H](C)CC)[C@@H](C)CC)[C@@H](C)CC)[C@@H](C)CC` the IC50 [1] was greater than 53.2 µM, the IC50 [2] was greater than 53.2 µM and the IC50 [3] was 24.3 µM.

`COc1cccc2c1C(=O)c1c(O)c3c(c(O)c1C2=O)C[C@@](O)(C(=O)CO)C[C@@H]3O[C@H]1C[C@H](N)[C@H](O)[C@H](C)O1` [DOXORUBICIN] was tested, and the IC50 [1] was 0.2 µM and the IC50 [2] was 1.9 µM.
